Neddylation inh: inhibitors of cullin neddylation, primary screen, biochemical, TR-FRET, uHTS, NAE and Ubc12 | NEDD8-conjugating enzyme Ubc12 (Homo sapiens) + NEDD8-activating enzyme E1 regulatory … | 360,000 compounds, 0.58% hits | inhibition, % at 25 µM; in the data active = inhibition above about 36%
proCasp7 act: procaspase-7 activators, primary screen, counter-screen for procaspase-3 activator project, biochemical, absorbance, HTS, human. AID 463210, 2010. recombinant procaspase-7, Ac-DEVD-pNA absorbance 405 nm; D23A/D198A/D206A triple mutant, cannot self-cleave; scale: DMSO 0, 5 µM enzyme 100. Caspase-7 (Homo sapiens), P55210. activation, % at 8.5 µM. 330,000 compounds, 0.093% hits;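 active = percent activation above the screen-wide mean plus 3 SD, cut at about 25% in these data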
Target sequence (P55210 whole entry D23A/D198A/D206A): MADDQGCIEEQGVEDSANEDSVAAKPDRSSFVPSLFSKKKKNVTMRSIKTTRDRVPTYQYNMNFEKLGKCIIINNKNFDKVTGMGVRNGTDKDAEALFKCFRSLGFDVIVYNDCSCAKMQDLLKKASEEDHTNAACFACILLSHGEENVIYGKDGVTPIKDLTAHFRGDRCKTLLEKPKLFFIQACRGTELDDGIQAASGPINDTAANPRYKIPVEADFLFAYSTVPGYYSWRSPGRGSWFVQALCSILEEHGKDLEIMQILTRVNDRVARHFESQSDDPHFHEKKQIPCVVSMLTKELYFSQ
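Assay system – Uncleavable procaspase-7 mutant enzyme · Quantity – 2 µM procaspase-7 mutant as dispensed · Times – 1 h preincubation, 2 h reaction · Dosing – single nominal 8.5 µM compound dose, 0.8% DMSO final · Buffer or medium – Zinc-free 50 mM HEPES buffer, pH 7.4, with NaCl and Triton X-100 · Detection – Epi-absorbance of released pNA at 405 nm, two timepoints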
Calb FLC: C. albicans growth inhibition with fluconazole, primary screen, CaCi-2 strain, Alamar Blue fluorescence; C. albicans CaCi-2 + fluconazole, 48 h; growth inhibition, % (test concentration not listed); 300,000 compounds, 0.57% hits;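 active = growth inhibition above about 58% in most replicates, limit read from the data, passing the limit was not always enough; inconclusive = exactly half the replicates above a set limit; inactive = most replicates below a set limit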;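 also: all wells also contain fluconazole at 8 µg/ml as a sub-toxic cotreatment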
HIF activator: HIF pathway transcriptional activators, primary screen, cell-based, U2OS HRE-luciferase, luminescence; U2OS HRE-luciferase reporter; normalized: DMSO 0%, desferrioxamine 100%; activation, % at 7.5 µM (by protocol); 300,000 compounds, 0.32% hits;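 active = mean activation of at least 10% of the iron chelator positive control signal, with at least half of replicates also reaching 10%; inconclusive = mean and replicate majority disagree about reaching 10%; inactive = mean and most replicates under 10%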
GAA850 FXN act: FXN promoter activators, primary screen, cell-based, luciferase luminescence, HEK293 lucGAA850; 360,000 compounds, 0.56% hits; HEK293 lucGAA850 FXN promoter luciferase reporter, 24 h; percent of 10 µM SAHA response; activation, % at 6 µM;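 active = activation above the average of all compounds screened plus 3 SD, cutoff fixed separately per campaign, cut at about 7.5% in these data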
procasp3 activ: activators of human procaspase-3 D3A mutant, primary screen, biochemical, absorbance, PC-3 D3A mutant, single concentration; Caspase-3 (Homo sapiens), P42574; recombinant procaspase-3 D3A, Ac-DEVD-pNA absorbance 405 nm; activation, % at 8.5 µM; 330,000 compounds, 0.11% hits; AID 463141, 2010;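 active = activation above the mean of all tested compounds plus 3 SD, cut at about 21% in these data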
Target sequence (P42574 whole entry D9A/D28A/D175A): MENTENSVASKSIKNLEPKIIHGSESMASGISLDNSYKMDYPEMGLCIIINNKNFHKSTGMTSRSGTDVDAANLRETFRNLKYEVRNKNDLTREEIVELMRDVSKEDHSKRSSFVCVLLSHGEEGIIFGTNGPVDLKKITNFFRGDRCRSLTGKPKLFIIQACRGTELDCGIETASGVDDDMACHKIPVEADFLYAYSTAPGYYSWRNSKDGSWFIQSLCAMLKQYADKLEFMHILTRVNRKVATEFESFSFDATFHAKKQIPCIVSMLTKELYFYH
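Assay system – Procaspase-3 D3A mutant · Benchmarks – DMSO low control, extra-enzyme high control · Technique – 405 nm absorbance of p-nitroaniline, reads at 0 and 120 min · Doses – 8.5 µM nominal · Measure – % activation between DMSO and enzyme-spiked controls · Also added – Ac-DEVD-pNA chromogenic peptide substrate · Schedule – 1 h compound preincubation, 2 h substrate hydrolysis at 25 °C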
Hits are given with their value; i = inactive; ? = inconclusive; nt = no result shown; ! = not active in a repeat. Rows were chosen to be rich in hits. Some 1.9% of all compounds tested hit in one or more screens of this group.

SMILES | Neddylation inh | proCasp7 act | Calb FLC | HIF activator | GAA850 FXN act | procasp3 activ
COc1cccc(CN(C(=O)c2cc3ccccc3oc2=O)C2CC2)c1 | i | i | 89.9 | i | i | i
COc1ccccc1Nc1nc2ccc(C)cc2cc1C#N | i | i | i | i | i | i
Cn1nc(-c2ccccc2)c(C(=O)NC(C(=O)O)c2ccccc2)c1Cl (stereo not drawn) | i | i | i | i | i | i
OCCNc1c2ccccc2nc2ccccc12 | i | i | i | 24.3 | i | i
Fc1cnc(N/N=C/c2ccc(-c3ccc(Br)cc3)o2)nc1N1CCOCC1 | i | i | i | i | i | i
COC(=O)C1=C(C)NC(C)=C(C(=O)OC)C1C(=O)OCC(=O)N1c2ccccc2CC1C (stereo not drawn) | 46! | i | i | i | i | i
C/C=C(\C)C(=O)O[C@@H]([C@H](O)c1cc2ccc(=O)oc2cc1OC)C(C)(C)O | nt | i | nt | nt | i | i
O=C(N/N=C/c1cc([N+](=O)[O-])ccc1O)c1ccc(COc2ccc3c(c2)CCC3)o1 | i | nt | 93 | i | i | nt
O=C(N/N=C/c1ccc(F)cc1)c1ccc(-n2cnnn2)cc1 | i | nt | nt | nt | i | nt
Brc1ccc(CNc2ccc3ncccc3c2)cc1 | 47.9 | nt | i | i | i | nt
CC(=O)Nc1ccc(C(=O)Nc2ccc(S(=O)(=O)N3CCCC3)cc2)cc1 | i | i | nt | i | i | i
CSc1ncnc2c1ncn2CCCNCCCN1CCCC1=O | i | nt | nt | nt | i | nt
Nc1nc2n(n1)C(c1ccccc1)CC(c1ccc(F)cc1)N2 (stereo not drawn) | i | i | i | i | i | i
N#C/C(=C(/O)COc1ccc(Cl)cc1)c1nc2ccccc2s1 | i | i | 93.7 | i | i | i
CC(=O)c1ccc(NC(=O)c2onc(C)c2Cl)cc1 | i | i | i | i | i | i
CC(C)c1ccc(NC(=O)C2(C)Cc3c(-c4cccc(C(N)=O)c4)ccnc3O2)cc1 (stereo not drawn) | i | nt | nt | nt | i | nt
Cc1ccccc1-c1ncc(CN2CCC(CO)(CCCc3ccccc3)CC2)cn1 | i | i | i | i | i | i
CCCCOn1c(C)c(C(=O)OCC)c2c3no[n+]([O-])c3ccc21 | i | i | i | i | i | i
COc1ccc(/C=N/OCC(=O)Nc2nc3ccccc3s2)cc1 | i | i | 107.8 | i | i | i
CCCCC(=O)NC(c1ccc([N+](=O)[O-])cc1)c1c(O)ccc2ccccc12 (stereo not drawn) | i | i | i | i | i | i
O=C(N/N=C/c1c(O)ccc2ccccc12)c1cccc(C(F)(F)F)c1 | i | i | 89.8 | 13.9 | i | i
C[C@H](CO)N1C[C@H](C)[C@@H](CN(C)S(=O)(=O)c2ccccc2F)Oc2ncc(C#Cc3cccnc3)cc2C1=O | i | nt | nt | nt | i | nt
CCN1CN(CCc2ccccc2)CNC1=S | i | i | i | 270 | i | i
CC(C)n1c(/C=C/[C@@H](O)C[C@@H](O)CC(=O)O)c(-c2ccc(F)cc2)c2ccccc21 | i | i | i | i | i | i
CCOc1cc(S(=O)(=O)NCc2ccc(OC)cc2)c(OCC)cc1-n1cnnn1 | i | i | i | i | i | i
SMILES | Neddylation inh | proCasp7 act | Calb FLC | HIF activator | GAA850 FXN act | procasp3 activ
O=C(/C=C/c1ccccc1)Nc1ccc2c(c1)C(=O)NC2=O | 44 | i | i | i | i | i
Cc1ccc(S(=O)(=O)N(C)C[C@@H]2OCCCC[C@H](C)Oc3ccc(NC(=O)Nc4ccc(F)cc4)cc3C(=O)N([C@H](C)CO)C[C@H]2C)cc1 | i | nt | nt | nt | i | nt
CCOc1cccc(-c2c(C(=O)N/N=C/c3ccc(Br)cc3)nnn2-c2nonc2N)c1 | i | i | i | 10.4 | i | i
Cc1ccc(CSc2nnc(-c3cccc4ccccc34)o2)cc1 | 34 | i | nt | nt | i | i
Cc1cccc(C(=O)NNC(=S)NC(=O)c2ccccc2)c1 | i | i | i | i | i | i
O=C(NCc1ccco1)c1ccc2sc([C@@H]3O[C@H](CO)[C@@H](O)[C@H]3O)nc2c1 | i | nt | nt | nt | i | nt
CC(=O)Nc1ccc(NC(=O)CN(c2ccc(C34CC5CC(CC(C5)C3)C4)cc2)S(C)(=O)=O)cc1 | i | i | i | i | 9.5 | i
CC(=O)c1cnc2cc(-c3ccccc3)nn2c1C | i | i | i | i | i | i
Cc1ccccc1CN1C(=O)CSc2ccc(C(=O)N3CCOCC3)cc21 | i | i | i | 22.5 | i | i
COc1ccc(-c2cc(=O)c3cc(O)ccc3o2)cc1 | 50 | i | i | i | i | i
CCCn1c(=O)[nH]c(=O)c2c(C(F)(F)F)cc(-c3ccc(C)cc3)nc21 | nt | i | i | i | i | i
O=C(NC(=S)Nc1ccccc1)c1ccc(-c2ccccc2)cc1 | i | i | i | i | i | i
N#C/C(=C(/O)COc1ccccc1)c1nc2ccccc2s1 | i | i | i | i | i | i
Cc1ccc2nc(-c3ccncc3)c(NC3CCCCC3)n2c1 | nt | i | i | 452 | i | i
Cc1ccc(C(c2cc(Cl)c3cccnc3c2O)N2CCN(C)CC2)cc1 (stereo not drawn) | i | i | 87.8 | i | i | i
O=C(N/N=C\c1c(O)ccc2ccccc12)c1ccc(Cn2cccn2)o1 | i | i | i | 37.7 | i | i
COc1ccccc1NS(=O)(=O)c1cccc(C(=O)N/N=C/c2cn(-c3ccccc3)nc2-c2ccccc2)c1 | 38 | i | i | i | i | i
COc1cc(Br)c(CN2C(=O)NC3(CCCCCC3)C2=O)cc1OC | i | i | i | i | i | i
O=[N+]([O-])c1ccc(O)c(/C=N/Nc2nn[nH]n2)c1 | i | i | i | i | i | i
CCC1(c2ccccc2)NC(=S)N(c2ccc(C)cc2)N1 (stereo not drawn) | i | i | 106 | i | i | i
Cc1ccc(S(=O)(=O)N2CCN(C(=O)CN3C(=O)CNC3=O)CC2)cc1 | i | i | nt | nt | i | i
CCOc1ccc(/C=N/NC(=O)c2[nH]ncc2Br)c(O)c1 | i | i | 114.0 | 22.5 | i | i
CCN(CC(=O)Nc1ccc2c(c1)OCCO2)CC(=O)Nc1ccc2c(c1)OCO2 | i | i | i | 54.0 | i | i
C=CCN1C(=O)c2ccccc2Sc2ccc(C(=O)N3CCN(C)CC3)cc21 | i | i | i | 10.1 | i | i
O=C(NC1CCCCC1)N(CCN1CCCC1)Cc1cc2cc3c(cc2[nH]c1=O)OCCO3 | i | i | i | i | i | i
CC(=O)N1CCOCCOCCN(C(C)=O)CCOCCOCC1 | i | i | 102 | i | i | i

High-throughput results deposited in PubChem by several laboratories.
